# Assay: Tested for pharmacokinetic parameter in fasted Beagle dogs (Clearance value of the compound) iv administration.
# Format: ADME, organism-based, Canis lupus familiaris
# Conditions: dog, in vivo
# In short: (§1)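 Single intravenous bolus of 10 mg/kg given to fasted beagle dogs. Plasma was extracted with hexane and assayed by GC with electron-capture detection or by reverse-phase HPLC, depending on the analyte. Concentrations below the minimum quantifiable level were ignored when computing means. Half-life and CL were derived from plasma profiles by model-independent methods, and AUC by the trapezoidal rule.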
row,SMILES,clearance [mL/min/kg]
1,Cc1cc(CCCCCOc2c(Cl)cc(C3=NCCO3)cc2Cl)on1 [WIN-54954],31.8
2,Cc1cc(CCCOc2c(C)cc(-c3noc(C(F)(F)F)n3)cc2C)on1 [PLECONARIL],12.8

# Assay: Tested for pharmacokinetic parameter in fasted Beagle dogs (Half-life) iv administration.
# Format: ADME, organism-based, Canis lupus familiaris
# Conditions: dog, in vivo
# In short: as §1
row,SMILES,half-life [h]
1,Cc1cc(CCCCCOc2c(Cl)cc(C3=NCCO3)cc2Cl)on1 [WIN-54954],7
2,Cc1cc(CCCOc2c(C)cc(-c3noc(C(F)(F)F)n3)cc2C)on1 [PLECONARIL],27

# Assay: t1/2 in monkey liver microsomes
# Format: ADME, Microsome
# Conditions: simiiformes
row,SMILES,half-life [h]
1,CC(=O)c1ccc(CCCOc2c(C)cc(-c3noc(C)n3)cc2C)o1,0.617
2,Cc1cc(CCCOc2c(C)cc(-c3noc(CF)n3)cc2C)on1,0.233
3,Cc1cc(-c2noc(C(F)(F)F)n2)cc(C)c1OCCCc1cccc(F)n1,> 2.5
4,Cc1ccc(CCCOc2c(C)cc(-c3noc(C)n3)cc2C)cn1,1.37
5,Cc1cc(CCCOc2c(C)cc(-c3noc(C(F)(F)F)n3)cc2C)on1 [PLECONARIL],> 2.5
6,Cc1cc(CCCOc2c(C)cc(-c3noc(CC(F)(F)F)n3)cc2C)on1,0.533
7,COc1nc(-c2cc(C)c(OCCCc3cc(C)no3)c(C)c2)no1,0.55
8,Cc1cc(-c2noc(C3CC3)n2)cc(C)c1OCCCc1cc(C2CC2)no1,> 2.5
9,CC(=O)c1ccc(CCCOc2c(C)cc(-c3noc(C(F)(F)F)n3)cc2C)o1,1.05
10,CCOCc1cc(CCCOc2c(C)cc(-c3noc(C(F)(F)F)n3)cc2C)on1,> 2.5
11,CCc1cc(CCCOc2c(C)cc(-c3noc(C)n3)cc2C)on1,0.183
12,Cc1cc(CCCOc2c(C)cc(-c3noc(C(F)F)n3)cc2C)on1,1.42
13,COCc1cc(CCCOc2c(C)cc(-c3noc(C)n3)cc2C)on1,0.5
14,Cc1nc(-c2cc(C)c(OCCCc3cc(C(F)(F)F)no3)c(C)c2)no1,0.55
15,Cc1cc(-c2noc(C3CC3)n2)cc(C)c1OCCCc1cc(CO)no1,> 2.5
16,Cc1cc(-c2noc(C(F)(F)F)n2)cc(C)c1OCCCc1cc(C[S+](C)[O-])no1 (centres undefined),> 2.5
17,CCOc1cc(CCCOc2c(C)cc(-c3noc(C4CC4)n3)cc2C)on1,> 2.5

row,SMILES,half-life [h]
1,Cc1ccc(CCCOc2c(C)cc(-c3noc(C(F)(F)F)n3)cc2C)cn1,1.97
2,Cc1cc(-c2noc(C3CC3)n2)cc(C)c1OCCCc1cc(OCCO)no1,> 2.5
3,Cc1cc(CCCOc2c(C)cc(-c3noc(C)n3)cc2C)on1,0.45
4,COCc1cc(CCCOc2c(C)cc(-c3noc(C(F)(F)F)n3)cc2C)on1,1.58
5,Cc1cc(CCCOc2c(C)cc(-c3noc(C#N)n3)cc2C)on1,0.283
6,Cc1cc(-c2noc(C(F)(F)F)n2)cc(C)c1OCCCc1cc(CS(C)(=O)=O)no1,> 2.5
7,Cc1cc(CCCOc2c(C)cc(-c3noc(C(N)=O)n3)cc2C)on1,2.3
8,Cc1cc(-c2noc(C(F)(F)F)n2)cc(C)c1OCCCc1cc(CO)no1,> 2.5
9,CCc1cc(CCCOc2c(C)cc(-c3noc(C(F)(F)F)n3)cc2C)on1,> 2.5
10,CCOc1nc(-c2cc(C)c(OCCCc3cc(C)no3)c(C)c2)no1,> 2.5
11,Cc1cc(CCCOc2c(C)cc(-c3noc(C(C)(F)F)n3)cc2C)on1,1.1
12,CCc1cc(CCCOc2c(C)cc(-c3noc(C4CC4)n3)cc2C)on1,0.9
13,Cc1cc(CCCOc2c(C)cc(-c3noc(C4CC4)n3)cc2C)on1,2.23
14,Cc1cc(CCCOc2c(C)cc(-c3noc(C(Cl)(Cl)Cl)n3)cc2C)on1,0.183
15,Cc1nc(-c2cc(C)c(OCCCc3cccc(F)n3)c(C)c2)no1,0.283
16,COCc1cc(CCCOc2c(C)cc(-c3noc(C4CC4)n3)cc2C)on1,> 2.5

# Assay: Tested for pharmacokinetic parameter in fasted Beagle dogs (Area Under Curve value) iv administration.
# Format: ADME, organism-based, Canis lupus familiaris
# Conditions: dog, in vivo
# In short: as §1
row,SMILES,AUC [ng·h/mL]
1,Cc1cc(CCCCCOc2c(Cl)cc(C3=NCCO3)cc2Cl)on1 [WIN-54954],4910
2,Cc1cc(CCCOc2c(C)cc(-c3noc(C(F)(F)F)n3)cc2C)on1 [PLECONARIL],11800

# Reference: ChEMBL document CHEMBL1128597, “Picornavirus inhibitors: trifluoromethyl substitution provides a global protective effect against hepatic metabolism” (J Med Chem, 1995)
